Measurements published in ChEMBL document CHEMBL3627719, “Discovery of bis-aryl urea derivatives as potent and selective Limk inhibitors: Exploring Limk1 activity and Limk1/ROCK2 selectivity through a combined computational study” (Bioorg Med Chem, 2015).

Columns and labels:
LIM domain kinase 1 = LIM domain kinase 1 (Homo sapiens, UniProt P53667); test: Inhibition of LIMK1 (unknown origin) using 1 uM cofilin as substrate
In short: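 IC50 was determined in 10-dose mode using a 3-fold serial dilution series. Reactions contained ATP, cofilin as substrate, and Limk1 enzyme at 50 nM.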

[1] = target: Rho-associated protein kinase 2 (Homo sapiens, UniProt O75116); test: Inhibition of ROCK2 (unknown origin) after 4 hrs using 1 uM STK2 as substrate
Sequence of Rho-associated protein kinase 2 (O75116 whole entry): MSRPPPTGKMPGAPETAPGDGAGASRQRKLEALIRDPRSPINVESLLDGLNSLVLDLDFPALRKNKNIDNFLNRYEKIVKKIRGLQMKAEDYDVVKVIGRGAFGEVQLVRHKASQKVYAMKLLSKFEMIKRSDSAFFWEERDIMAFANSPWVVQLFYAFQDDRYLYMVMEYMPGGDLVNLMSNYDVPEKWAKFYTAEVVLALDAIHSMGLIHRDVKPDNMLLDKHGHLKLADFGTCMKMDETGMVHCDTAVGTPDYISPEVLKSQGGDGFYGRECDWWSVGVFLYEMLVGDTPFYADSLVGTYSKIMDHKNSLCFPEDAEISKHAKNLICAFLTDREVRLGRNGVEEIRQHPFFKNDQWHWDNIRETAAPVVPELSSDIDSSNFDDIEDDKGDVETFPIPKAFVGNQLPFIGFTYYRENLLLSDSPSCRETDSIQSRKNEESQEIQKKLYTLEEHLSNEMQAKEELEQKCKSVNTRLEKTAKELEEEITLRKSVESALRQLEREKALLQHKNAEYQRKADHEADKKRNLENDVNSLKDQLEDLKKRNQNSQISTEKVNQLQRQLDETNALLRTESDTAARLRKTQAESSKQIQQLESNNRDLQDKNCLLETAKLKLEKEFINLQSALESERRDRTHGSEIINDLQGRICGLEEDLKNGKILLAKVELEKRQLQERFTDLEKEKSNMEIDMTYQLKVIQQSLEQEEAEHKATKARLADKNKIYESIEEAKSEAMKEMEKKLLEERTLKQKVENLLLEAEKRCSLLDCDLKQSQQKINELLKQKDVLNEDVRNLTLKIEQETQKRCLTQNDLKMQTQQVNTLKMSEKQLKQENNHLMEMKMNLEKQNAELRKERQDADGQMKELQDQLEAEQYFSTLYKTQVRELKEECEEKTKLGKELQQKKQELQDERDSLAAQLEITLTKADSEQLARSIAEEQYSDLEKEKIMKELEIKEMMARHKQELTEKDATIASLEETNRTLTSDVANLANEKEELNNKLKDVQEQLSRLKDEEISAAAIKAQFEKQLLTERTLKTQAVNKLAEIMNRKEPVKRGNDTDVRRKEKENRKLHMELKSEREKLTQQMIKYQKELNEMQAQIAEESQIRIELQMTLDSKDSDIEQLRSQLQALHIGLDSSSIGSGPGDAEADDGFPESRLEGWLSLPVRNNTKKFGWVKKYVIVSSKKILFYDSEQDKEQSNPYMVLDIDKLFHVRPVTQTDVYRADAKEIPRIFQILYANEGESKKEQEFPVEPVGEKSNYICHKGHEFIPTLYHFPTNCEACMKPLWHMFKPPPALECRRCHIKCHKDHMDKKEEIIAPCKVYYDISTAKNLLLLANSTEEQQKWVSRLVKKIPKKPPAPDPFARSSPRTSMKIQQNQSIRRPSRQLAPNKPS
In short: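 HTRF kinase assay using STK2 substrate plus ATP in STK-buffer, with test compound pin-dispensed. Reaction ran 4 h at rt and was stopped with antibody and 62.5 nM streptavidin-XL in detection buffer. After a further 1 h at rt, plates were read in HTRF mode.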

Sequence of LIM domain kinase 1 (P53667 whole entry, the tested form may be a part): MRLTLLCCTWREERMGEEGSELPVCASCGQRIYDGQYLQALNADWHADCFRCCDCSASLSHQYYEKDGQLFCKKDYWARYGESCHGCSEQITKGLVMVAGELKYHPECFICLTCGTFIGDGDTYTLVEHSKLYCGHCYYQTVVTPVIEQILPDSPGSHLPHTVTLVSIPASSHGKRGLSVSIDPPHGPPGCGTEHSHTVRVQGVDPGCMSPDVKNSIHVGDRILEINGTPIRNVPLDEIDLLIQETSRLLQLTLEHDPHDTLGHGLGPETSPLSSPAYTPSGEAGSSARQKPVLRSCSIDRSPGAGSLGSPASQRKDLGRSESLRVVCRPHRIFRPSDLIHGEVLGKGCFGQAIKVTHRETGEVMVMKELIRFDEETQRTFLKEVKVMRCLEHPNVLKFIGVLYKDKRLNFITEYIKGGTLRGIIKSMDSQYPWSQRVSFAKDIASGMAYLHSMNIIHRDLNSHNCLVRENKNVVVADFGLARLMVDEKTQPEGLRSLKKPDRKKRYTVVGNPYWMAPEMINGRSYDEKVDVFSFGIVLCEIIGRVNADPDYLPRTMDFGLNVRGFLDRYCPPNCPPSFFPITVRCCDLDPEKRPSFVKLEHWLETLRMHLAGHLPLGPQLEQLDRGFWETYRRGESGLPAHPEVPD

Row | Structure (SMILES) | IC50 (LIM domain kinase 1) [nM] | IC50 [1] [nM]
1 | Cc1cc(NC(=O)Nc2ccc(-c3ncnc4[nH]cc(C)c34)cc2F)ccn1 | 19 | 2010
2 | Cc1c[nH]c2ncnc(-c3ccc(NC(=O)Nc4cncnc4)c(F)c3)c12 | 55 | 1020
3 | Cc1c[nH]c2ncnc(-c3ccc(NC(=O)N(CCO)c4ccccc4)c(F)c3)c12 | 85 | 4510

The next compounds have a lower IC50 (LIM domain kinase 1) than those just listed; values first:

Row | IC50 (LIM domain kinase 1) [nM] | IC50 [1] [nM] | Structure (SMILES)
4 | 10 | > 20000 | COc1ccc(NC(=O)Nc2ccc(-c3ncnc4[nH]cc(C)c34)cc2F)cc1
5 | 11 | 2110 | Cc1ccc(NC(=O)Nc2ccc(-c3ncnc4[nH]cc(C)c34)cc2F)cn1
